Screening data: PubChem, The Scripps Research Institute Molecular Screening Center
ABHD4 inh = inhibits mouse alpha/beta hydrolase domain 4. Q8VD66. purified mABHD4, FP-Rh probe fluorescence polarization. inhibition, % at 8.92 µM. 370,000 compounds, 0.54% hits;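 active = inhibition exceeding the mean over every tested compound plus 3 SD, cut at about 30% in these data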;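 also: 0% = plate median of compound wells and 100% = S159A mutant with DMSO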
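Material: mouse ABHD4 enzyme, wild type; Benchmarks: S159A mutant high control, sample median low control; Buffer or medium: HEPES pH 7.0, NaCl, Pluronic buffer; Signal: fluorescence polarization; Read-out: percent inhibition of probe binding, normalized to plate controls; Timing: pre-incubation 45 min, probe exposure 60 min, at 25 °C; Dosing: 8.92 µM, single dose.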
TDP2 inh = blocks human TDP2 phosphodiesterase activity; recombinant TDP2, T5PNP hydrolysis, p-nitrophenol absorbance 415 nm; inhibition, % at 12.8 µM; O95551; 370,000 compounds, 0.34% hits;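 active = inhibition above the mean of all tested compounds plus 3 SD, set per campaign, cut at about 25% in these data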;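 also: 0% = DMSO with enzyme and 100% = buffer with substrate but no TDP2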
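Assay system: Recombinant human TDP2 | Quantity: 120 nM TDP2 per well | Incubation: 2 h at 37 °C | Signal: Epi absorbance | Evaluation: Percent inhibition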
TCR CD3 inh = human TCR-CD3 binding inhibition. 360,000 compounds, 0.37% hits. inhibition, % at 9.4 µM. AID 651800. TAMRA-labeled TCR probe fluorescence, biochemical; in the data active = inhibition above about 19%;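 also: recombinant mutant TCR 2C K166C tagged with TAMRA read by polarization; 0% = receptor in buffer alone and 100% = receptor with positive control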
PAD4 FP inh = inhibitors of human PAD4. 330,000 compounds, 0.41% hits. recombinant PAD4, RCA probe fluorescence polarization. AID 485272. inhibition, % at 6.36 µM. Q9UM07;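 active = percent inhibition above a cutoff equal to the mean of all tested compounds plus 3 SD, cut at about 15% in these data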;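 also: 0% = PAD4 with RCA probe and DMSO and 100% = probe without PAD4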
SIAE primary = inhibitors of human sialic acid acetylesterase SIAE; Q9HAT2; SIAE FP-Rh probe binding, fluorescence polarization; 370,000 compounds, 0.69% hits; inhibition, % at 9.66 µM;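 active = inhibition above a cutoff: mean of compounds within the control limits plus 3 SD of those, cut at about 17% in these data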;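 also: 0% = plate median of compound wells and 100% = probe without SIAE protein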
Target sequence (Q9HAT2 whole entry, looked up): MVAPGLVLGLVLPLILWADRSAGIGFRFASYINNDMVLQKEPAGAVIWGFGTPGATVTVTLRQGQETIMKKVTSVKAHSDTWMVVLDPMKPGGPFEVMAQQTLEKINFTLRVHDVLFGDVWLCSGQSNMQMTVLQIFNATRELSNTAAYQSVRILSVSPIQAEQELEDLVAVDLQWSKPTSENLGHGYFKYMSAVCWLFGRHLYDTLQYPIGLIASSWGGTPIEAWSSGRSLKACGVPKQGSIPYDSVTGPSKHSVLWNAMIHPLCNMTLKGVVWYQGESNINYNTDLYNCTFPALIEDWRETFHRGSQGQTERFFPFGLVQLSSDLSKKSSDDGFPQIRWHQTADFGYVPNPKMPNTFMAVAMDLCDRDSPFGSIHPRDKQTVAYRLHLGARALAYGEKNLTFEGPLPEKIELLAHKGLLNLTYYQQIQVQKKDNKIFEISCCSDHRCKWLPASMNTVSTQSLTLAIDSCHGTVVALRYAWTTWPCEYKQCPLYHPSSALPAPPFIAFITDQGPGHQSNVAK
HTRA1 inhibitor = blocks human HTRA1 serine peptidase | recombinant HTRA1, FP-rhodamine activity-based probe, fluorescence polarization | inhibition, % at 5.96 µM | 340,000 compounds, 0.5% hits; in the data active = inhibition above about 36%;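 also: 0% = enzyme with DMSO and 100% = wells lacking enzyme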
SIAE inh conf = confirmation of human SIAE inhibitors; shares compounds with SIAE primary; AID 1117263; 2,300 compounds, 13% hits; inhibition, % at 9.66 µM; SIAE FP-Rh activity-based probe, fluorescence polarization;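 active = mean inhibition of the replicates above the hit cutoff set in the primary screen, cut at about 17% in these data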;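 also: 0% = SIAE with DMSO and probe and 100% = probe without SIAE; inhibitors lower polarization as more probe stays unbound to SIAE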
* = called active by the depositor; x = no result given. Sampled rows, rich in hits. Any-hit rate of the full collection: about 2%.

SMILES | ABHD4 inh | TDP2 inh | TCR CD3 inh | PAD4 FP inh | SIAE primary | HTRA1 inhibitor | SIAE inh conf
COc1ccc([N+](=O)[O-])cc1NC(=O)C(C)c1ccccc1 (centres undefined) | -1 | 5 | 0 | -4 | 1 | -8 | x
O=C(CNC(=O)c1ccc(Cl)cc1Cl)OCN1C(=O)c2ccccc2C1=O | 1 | 8 | 0 | -2 | 19* | 2 | -4
O=C(CCN1CCC(c2cccs2)=N1)c1cccs1 | -10 | 2 | -6 | -6 | 2 | x | x
CN(C)c1ccc(NC(=O)Nc2csc3ccccc23)cc1 | 16 | 3 | 8 | -1 | 18* | x | 9
COC[C@@H]1CCCN1c1ccc2c(c1)O[C@@H](COCc1ccccc1)CN([C@H](C)c1ccccc1)S2(=O)=O | -13 | 3 | -8 | x | 0 | x | x
COc1ccc(N(C(=O)c2ccco2)C(C(=O)NC2CCCC2)c2ccc(N(C)C)cc2)cc1OC (centres undefined) | 1 | 4 | 0 | -4 | 26* | 2 | 4
COc1cc(N)c(C(=O)c2nccc3cc(OC)c(OC)cc23)cc1OC | -2 | 5 | 0 | 0 | -2 | 5 | x
O=C1NC(=O)/C(=C/c2cccc(O)c2)N1 | 4 | 1 | -3 | -5 | 17* | 3 | -1
O=C(Nc1cccc(C(F)(F)F)c1)O[C@@H]1CC[C@@]23CCCN2C(=O)CCC[C@H]3C1 | -4 | -16 | x | x | -5 | x | x
O=c1cc(-c2ccccc2)[nH]c2[nH]n(-c3ccccc3)c(=O)c12 | 25 | 2 | 3 | 0 | 7 | 15 | x
C=CCn1c(CNC(=O)c2cccs2)nnc1SCC(=O)c1ccc(Br)cc1 | -5 | -10 | 2 | -8 | 28* | -12 | 2
N#CC1=C(SCc2ccccc2)NC(=O)CC1c1ccccc1 (centres undefined) | 3 | -1 | -2 | 2 | 1 | -3 | x
S=c1[nH]nc(Cn2c(-c3ccccn3)nc3ccccc32)n1-c1ccc2c(c1)OCCO2 | 2 | 10 | 4 | 1 | 19* | 4 | 3
COC(=O)c1ccc(NC(=O)COC(=O)C2=NN(c3ccccc3)C(=O)CC2)cc1 | -4 | 4 | 5 | -1 | 1 | -6 | x
CC(OC(=O)/C=C/c1cccc(Cl)c1)C(=O)NC1CCCCC1C (centres undefined) | 3 | 14 | 6 | 4 | 17* | 4 | -1
CCCCCC(=O)Nc1cc(S(=O)(=O)N2CCCCC2)ccc1N1CCCCC1 | -11 | -1 | -6 | x | 3 | -34 | x
O=S1(=O)c2ccc(N3CCCC3)cc2Oc2ccccc2CN1Cc1cn(Cc2cccc(F)c2)nn1 | 8 | 0 | x | x | 5 | x | x
C=CCn1c(SCC(=O)N(CC)C2CCS(=O)(=O)C2)nc2sc3c(c2c1=O)CCC3 (centres undefined) | 2 | 5 | 0 | -3 | 18* | -5 | 9
Cc1nnc(C)n1/N=C/c1cc(Br)cc(Br)c1O | 6 | 10 | -1 | -2 | -5 | -1 | x
CCn1cnc2c(oc3ccccc32)c1=O | -4 | 1 | 0 | 0 | 20* | -8 | 1
CN(Cc1ccccc1)C(=O)COc1ccc(C(C)(C)C)cc1 | -9 | -16 | 5 | 0 | -6 | -10 | x
CCOc1cc(C(N)=O)cc(Cl)c1OCC | -2 | 3 | 0 | 2 | 17* | 0 | 1
COc1ccc(-c2csc(NC(=O)Nc3ccccc3)n2)cc1 | -2 | -7 | -5 | -1 | 44* | 13 | 14
CCC/C(=N/NC(=O)c1ccccc1Cl)c1ccccc1 | 1 | 13 | 3 | -9 | 17* | -2 | 0
CC(=O)c1cccc(NC(=S)NCCCCc2ccccc2)c1 | -9 | -15 | 1 | 4 | 42* | -35 | 47*
SMILES | ABHD4 inh | TDP2 inh | TCR CD3 inh | PAD4 FP inh | SIAE primary | HTRA1 inhibitor | SIAE inh conf
Cc1c(Cl)cccc1NC(=S)N(Cc1cccnc1)Cc1ccccc1Cl | -6 | 6 | 3 | -3 | -12 | -12 | x
COc1ccc(Cl)cc1NC(=O)CCNS(=O)(=O)c1cccc2nonc12 | 1 | -12 | 5 | -3 | 2 | -11 | x
COc1ccc2c(c1)CC/C(=C/c1ccncc1)C2=O | x | x | x | -2 | x | -6 | x
Cc1cc(C)nc(SCC(=O)NN=Cc2ccc(C)o2)n1 | 8 | 14 | -6 | -7 | 18* | 0 | 6
CN(C)c1ccc(/C=N/N2C(=S)SC(C)(C)C2N(O)C(=O)Nc2ccc([N+](=O)[O-])cc2)cc1 (centres undefined) | 4 | 8 | 0 | -3 | 21* | -12 | 14
Cc1ccc(S(=O)(=O)/N=C2\C(=O)c3ccccc3C([O-])=C2n2cc[n+](CCC(C)C)c2)cc1 | x | x | x | -6 | x | -1 | x
COc1ccc(NCC(=O)N/N=C(\C)c2cc3ccccc3o2)cc1 | 4 | 2 | 2 | -7 | 18* | 1 | 8
CCc1c(C)c2ccc(OCC(N)=O)cc2oc1=O | -2 | -7 | -1 | -4 | 24* | 4 | 2
COc1ccc(-c2csc(C(O)c3ccc(F)cc3)n2)cc1OC (centres undefined) | -6 | -8 | -8 | x | -3 | x | x
COC(=O)[C@]1(C)N[C@H](CN(C)C(=O)Nc2ccc(F)cc2)[C@@H]2C(=O)N(C)C(=O)[C@@H]21 | 7 | 1 | -2 | -1 | -4 | 0 | x
COc1ccc(CCNC(=O)C/C(C)=N/NC(=O)c2ccc([N+](=O)[O-])cc2Cl)cc1OC | -4 | 12 | -8 | 0 | 17* | -1 | 6
O=C(NCC1(N2CCOCC2)CCCCC1)c1ccc(S(=O)(=O)Nc2ccccc2F)cc1 | 6 | -9 | -5 | -1 | 4 | 4 | x
COc1ccc(S[C@]2(C(=O)N3CCN(C(C)=O)CC3)CC(=O)N(C(=O)c3ccccc3)[C@@H]2c2ccc(OC)cc2)cc1 | -3 | -10 | x | x | 18* | x | -1
C[C@@H](CCCCC1(C)OCCO1)CCC(=O)N(c1ccccc1)c1ccccc1 | -4 | -1 | x | x | 2 | x | x
CN(C)c1ccc(CNc2nc3cc(-c4ccc(F)cc4)sc3c(=O)n2C)cc1 | -7 | 4 | 1 | x | 17* | x | 3
Cc1ccc(Nc2nc(/N=C/NO)n[nH]2)cc1C | 3 | -5 | 6 | -4 | 26* | 3 | 2
Cc1cccc(-c2nc(Nc3ccc(N4CCOCC4)cc3)c3ccccc3n2)c1 | 9 | 6 | -2 | 5 | 30* | 15 | 6
CCc1ccc(/C=C2/SC(N3CCOCC3)=NC2=O)cc1 | -3 | -1 | -4 | -3 | 18* | -2 | 4
